# Experimental data published in ChEMBL document CHEMBL4145465, “Design, synthesis and biological evaluation of novel ring-opened cromakalim analogues with relaxant effects on vascular and respiratory smooth muscles and as stimulators of elastin synthesis” (Eur J Med Chem, 2018).
# Activity calls are given as the source filed them. The calls are words filed in the database; no cut-off is given here.
# What was measured:
# Thoracic aorta [1] = assay: Vasorelaxing activity in Wistar rat endothelium-intact thoracic aorta ring assessed as reduction in 30 mM KCl-induced contraction at 300 uM after 15 mins relative to DMSO; settings: 0.25 h
# Thoracic aorta [2] = assay: Vasorelaxing activity in Wistar rat endothelium-intact thoracic aorta ring assessed as reduction in 30 mM KCl-induced contraction after 15 mins; settings: 0.25 h
# Trachea [3] = assay: Tracheorelaxant activity in Wistar rat trachea tonus assessed as reduction in 30 mM KCl-induced contraction after 15 mins; format: functional, tissue-based; settings: 0.25 h
# In short: (§1)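 Trachea rings (3-4 mm) from female Wistar rats were held in a 10 ml organ bath under the same conditions as the aorta and contracted with 30 mM KCl. Compound in DMSO was added cumulatively. EC50 was derived by non-linear regression; Emax is % relaxation at 100 µM.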
# Trachea [4] = assay: Tracheorelaxant activity in Wistar rat trachea tonus assessed as reduction in 30 mM KCl-induced contraction at 100 uM after 15 mins relative to control; format: functional; settings: 0.25 h
# In short: as §1
# Trachea/thoracic aorta = assay: Ratio of EC50 for Wistar rat trachea tonus to EC50 for Wistar rat endothelium-denuded thoracic aorta ring; format: functional; settings: in the assay text read “endothelium-intact” for “endothelium-denuded”
# In short: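 Ratio of trachea EC50 to aorta EC50, both measured against 30 mM KCl contraction in female Wistar rat rings, with cumulative compound addition in DMSO and EC50 from non-linear regression.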
# VSMC [5] = assay: Induction of elastin synthesis in rat VSMC at 20 uM after 48 hrs by ELISA; format: functional, cell-based
# In short: (§2)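 Rat aortic VSMCs (collagenase/elastase digestion of intima-media, grown in DMEM 20% FBS on gelatin) serum-starved overnight in 1% FBS-DMEM, seeded 25000 cells/well, then exposed 48 h to compound in DMSO (<1% final); DMSO-only negative control, diazoxide reference. Fixed cells immunostained for elastin with HRP secondary, TMB substrate, absorbance 450 nm; 5-7 wells per concentration.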
# VSMC [6] = assay: Induction of elastin synthesis in rat VSMC at 50 uM after 48 hrs by ELISA relative to control; format: functional
# In short: as §2
SMILES,EC50 (Thoracic aorta [2]),Emax (Thoracic aorta [1]),further results
CCOc1ccc(Cl)cc1C(C)NC(=O)NS(=O)(=O)c1ccccc1 (stereo not given),> 300 µM,15.8%,
COc1ccc(Cl)cc1C(C)NC(=O)NS(=O)(=O)c1ccc(Cl)cc1 (racemic),> 300 µM,40.9%,
CCOc1ccc(F)cc1C(C)NC(=O)NS(=O)(=O)c1ccc(Cl)cc1 (racemic),> 300 µM,52.7%,
CC(C)Oc1ccc(Br)cc1C(C)NC(=O)NS(=O)(=O)c1ccc(Cl)cc1 (racemic),122 µM,100%,
Cc1ccc(S(=O)(=O)NC(=O)NC(C)c2cc(Br)ccc2OC(C)C)cc1 (stereo not given),61.8 µM,93.2%,
COc1ccc(OC)c(CNC(=O)NS(=O)(=O)c2ccccc2)c1,> 300 µM,-20.3%,
CCOc1ccc(Cl)cc1C(C)NC(=O)NS(=O)(=O)c1ccc(Cl)cc1 (racemic),281 µM,69.7%,
COc1ccc(F)cc1C(C)NC(=O)NS(=O)(=O)c1ccc(C)cc1 (racemic),> 300 µM,-4.5%,
COc1ccc(F)cc1C(C)NC(=O)NS(=O)(=O)c1ccc(Cl)cc1 (racemic),> 300 µM,54.7%,
Cc1ccc(OCc2ccccc2)c(C(C)NC(=O)N(C)S(=O)(=O)c2ccc(Cl)cc2)c1 (racemic),142 µM,76.9%,
COc1ccc(Br)cc1C(C)NC(=O)NS(=O)(=O)c1ccc(Cl)cc1 (racemic),80.9 µM,82.6%,
CCOc1ccc(Br)cc1C(C)NC(=O)N(C)S(=O)(=O)c1ccc(Cl)cc1 (racemic),55.7 µM,71%,
CC(NC(=O)NS(=O)(=O)c1ccccc1)c1ccccc1OCc1ccccc1 (racemic),> 200 µM,59%,
COc1ccc(Cl)cc1C(C)NC(=O)NS(=O)(=O)c1ccccc1 (racemic),> 300 µM,16.4%,
COc1ccc(Cl)cc1C(C)NC(=O)NS(=O)(=O)c1ccc(C)cc1 (racemic),> 300 µM,36.6%,
Cc1ccc(S(=O)(=O)N(C)C(=O)NC(C)c2cc(Br)ccc2OCc2ccccc2)cc1 (racemic),67.1 µM,47.9%,
CC(NC(=O)NS(=O)(=O)c1ccc(Cl)cc1)c1ccccc1OCc1ccccc1 (racemic),157 µM,103%,
CC(NC(=O)N(C)S(=O)(=O)c1ccc(Cl)cc1)c1cc(Br)ccc1OCc1ccccc1 (stereo not given),146 µM,97.3%,
Cc1ccc(OCc2ccccc2)c(C(C)NC(=O)NS(=O)(=O)c2ccccc2)c1 (racemic),> 200 µM,90.7%,
COc1ccc(Br)cc1C(C)NC(=O)NS(=O)(=O)c1ccc(C)cc1 (racemic),> 300 µM,67.6%,

SMILES,EC50 (Thoracic aorta [2]),Emax (Thoracic aorta [1]),further results
COc1ccc(Br)cc1C(C)NC(=O)NS(=O)(=O)c1ccccc1 (racemic),> 300 µM,45.5%,
CCOc1ccc(F)cc1C(C)NC(=O)NS(=O)(=O)c1ccc(C)cc1 (racemic),> 300 µM,26.2%,
CCOc1ccc(F)cc1C(C)NC(=O)NS(=O)(=O)c1ccccc1 (racemic),> 300 µM,46.4%,
CCOc1ccc(Br)cc1C(C)NC(=O)NS(=O)(=O)c1ccc(C)cc1 (racemic),> 300 µM,62.2%,
CCOc1ccc(Cl)cc1C(C)NC(=O)NS(=O)(=O)c1ccc(C)cc1 (racemic),> 300 µM,45.5%,
COc1ccc(OC)c(CNC(=O)NS(=O)(=O)c2ccc(Cl)cc2)c1,> 300 µM,-28%,
CC(C)Oc1ccc(Br)cc1C(C)NC(=O)N(C)S(=O)(=O)c1ccc(Cl)cc1 (racemic),43.2 µM,93.7%,
COc1ccc(OC)c(CNC(=O)NS(=O)(=O)c2ccc(C)cc2)c1,> 300 µM,-14.5%,
Cc1ccc(S(=O)(=O)NC(=O)NC(C)c2cc(Br)ccc2OCc2ccccc2)cc1 (racemic),138 µM,92.5%,
Cc1ccc(OCc2ccccc2)c(C(C)NC(=O)N(C)S(=O)(=O)c2ccccc2)c1 (stereo not given),68.2 µM,86.1%,
CC(NC(=O)N(C)S(=O)(=O)c1ccccc1)c1cc(Br)ccc1OCc1ccccc1 (racemic),60.3 µM,56.8%,
CCOc1ccc(Br)cc1C(C)NC(=O)NS(=O)(=O)c1ccc(Cl)cc1 (racemic),171 µM,77.6%,
CC1=Nc2ccc(Cl)cc2S(=O)(=O)N1 [DIAZOXIDE],,,Activity (VSMC [5]): inactive; Activity (VSMC [6]): 92%
Cc1ccc(S(=O)(=O)NC(=O)NC(C)c2ccccc2OCc2ccccc2)cc1 (racemic),> 200 µM,84.7%,
COc1ccc(F)cc1C(C)NC(=O)NS(=O)(=O)c1ccccc1 (racemic),> 300 µM,1.2%,
Cc1ccc(S(=O)(=O)N(C)C(=O)NC(C)c2cc(C)ccc2OCc2ccccc2)cc1 (racemic),181 µM,82.9%,
CCOc1ccc(Br)cc1C(C)NC(=O)NS(=O)(=O)c1ccccc1 (racemic),> 300 µM,35.9%,
Cc1ccc(S(=O)(=O)NC(=O)NC(C)c2cc(C)ccc2OCc2ccccc2)cc1 (racemic),91.9 µM,106%,
CC(C)Oc1ccc(Br)cc1C(C)NC(=O)NS(=O)(=O)c1ccccc1 (racemic),143 µM,73.2%,
CC(NC(=O)NS(=O)(=O)c1ccccc1)c1cc(Br)ccc1OCc1ccccc1 (racemic),130 µM,92.3%,

# More lines, in order of falling EC50 (Thoracic aorta [2]), values ahead:
EC50 (Thoracic aorta [2]),SMILES,Emax (Thoracic aorta [1]),further results
38.4 µM,CC(NC(=O)N(C)S(=O)(=O)c1ccc(Cl)cc1)c1ccccc1OCc1ccccc1 (racemic),91.1%,
34.7 µM,Cc1ccc(S(=O)(=O)N(C)C(=O)NC(C)c2cc(Br)ccc2OC(C)C)cc1 (racemic),102%,
32.1 µM,CC(C)Oc1ccc(Br)cc1C(C)NC(=O)N(C)S(=O)(=O)c1ccccc1 (racemic),81.5%,
31 µM,Cc1ccc(S(=O)(=O)N(C)C(=O)NC(C)c2ccccc2OCc2ccccc2)cc1 (racemic),93.2%,
28.6 µM,CCOc1ccc(Br)cc1C(C)NC(=O)N(C)S(=O)(=O)c1ccc(C)cc1 (racemic),90.8%,
24.5 µM,CCOc1ccc(F)cc1C(C)NC(=O)N(C)S(=O)(=O)c1ccc(Cl)cc1 (racemic),101%,
21.7 µM,CC(NC(=O)N(C)S(=O)(=O)c1ccccc1)c1ccccc1OCc1ccccc1 (racemic),92.3%,
21.3 µM,COc1ccc(OC)c(CNC(=O)N(C)S(=O)(=O)c2ccccc2)c1,100%,EC50 (Trachea [3]): 18.5 µM; Emax (Trachea [4]): 150%; Ratio EC50 (Trachea/thoracic aorta): 0.9
20.9 µM,COc1ccc(OC)c(CNC(=O)N(C)S(=O)(=O)c2ccc(C)cc2)c1,92.7%,
20 µM,COc1ccc(Cl)cc1C(C)NC(=O)N(C)S(=O)(=O)c1ccc(Cl)cc1 (racemic),103%,
19.8 µM,CCOc1ccc(Br)cc1C(C)NC(=O)N(C)S(=O)(=O)c1ccccc1 (racemic),104%,EC50 (Trachea [3]): 8.4 µM; Emax (Trachea [4]): 137%; Ratio EC50 (Trachea/thoracic aorta): 0.4
19.1 µM,COc1ccc(Br)cc1C(C)NC(=O)N(C)S(=O)(=O)c1ccc(Cl)cc1 (racemic),93.6%,EC50 (Trachea [3]): 39.3 µM; Emax (Trachea [4]): 125%; Ratio EC50 (Trachea/thoracic aorta): 2
19.1 µM,COc1ccc(Br)cc1C(C)NC(=O)N(C)S(=O)(=O)c1ccc(C)cc1 (stereo not given),97.7%,EC50 (Trachea [3]): 12.8 µM; Emax (Trachea [4]): 143%; Ratio EC50 (Trachea/thoracic aorta): 0.7
18.2 µM,COc1ccc(OC)c(CNC(=O)N(C)S(=O)(=O)c2ccc(Cl)cc2)c1,93.6%,
16.8 µM,COc1ccc(Br)cc1C(C)NC(=O)N(C)S(=O)(=O)c1ccccc1 (racemic),98%,EC50 (Trachea [3]): 8.4 µM; Emax (Trachea [4]): 125%; Ratio EC50 (Trachea/thoracic aorta): 0.5
14.6 µM,CCOc1ccc(Cl)cc1C(C)NC(=O)N(C)S(=O)(=O)c1ccc(Cl)cc1 (racemic),105%,
13.8 µM,COc1ccc(Cl)cc1C(C)NC(=O)N(C)S(=O)(=O)c1ccc(C)cc1 (racemic),107%,
12.6 µM,COc1ccc(F)cc1C(C)NC(=O)N(C)S(=O)(=O)c1ccc(Cl)cc1 (racemic),101%,
12.2 µM,CCOc1ccc(Cl)cc1C(C)NC(=O)N(C)S(=O)(=O)c1ccc(C)cc1 (racemic),106%,
11.7 µM,COc1ccc(F)cc1C(C)NC(=O)N(C)S(=O)(=O)c1ccc(C)cc1 (racemic),106%,
11.5 µM,CCOc1ccc(F)cc1C(C)NC(=O)N(C)S(=O)(=O)c1ccccc1 (racemic),106%,
10.5 µM,CCOc1ccc(Cl)cc1C(C)NC(=O)N(C)S(=O)(=O)c1ccccc1 (stereo not given),104%,Activity (VSMC [5]): inactive; Activity (VSMC [6]): Active
10 µM,COc1ccc(F)cc1C(C)NC(=O)N(C)S(=O)(=O)c1ccccc1 (racemic),109%,
7.8 µM,CCOc1ccc(F)cc1C(C)NC(=O)N(C)S(=O)(=O)c1ccc(C)cc1 (racemic),104%,
